ChEMBL document CHEMBL2424622, “Development of amino-pyrimidine inhibitors of c-Jun N-terminal kinase (JNK): kinase profiling guided optimization of a 1,2,3-benzotriazole lead” (Bioorg Med Chem Lett, 2013)

Columns and labels:
[1] = tested on: eIF-2-alpha kinase GCN2 (Homo sapiens), Q9P2K8 [S808G]; experiment: Competitive binding affinity to GCN2 kinase domain 2 S808G mutant (unknown origin) at 10 uM in presence of ATP relative to control
Procedure, shortened: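 In vitro ATP-site competition binding format, run as one member of a diverse 128-kinase profiling panel. Each compound was tested at a single concentration across the whole panel.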

[2] = tested on: T1, Receptor-type tyrosine-protein kinase FLT3 (Homo sapiens), P36888 [D835H]; experiment: Competitive binding affinity to FLT3 D835H mutant (unknown origin) at 10 uM in presence of ATP relative to control
T1 sequence (whole entry): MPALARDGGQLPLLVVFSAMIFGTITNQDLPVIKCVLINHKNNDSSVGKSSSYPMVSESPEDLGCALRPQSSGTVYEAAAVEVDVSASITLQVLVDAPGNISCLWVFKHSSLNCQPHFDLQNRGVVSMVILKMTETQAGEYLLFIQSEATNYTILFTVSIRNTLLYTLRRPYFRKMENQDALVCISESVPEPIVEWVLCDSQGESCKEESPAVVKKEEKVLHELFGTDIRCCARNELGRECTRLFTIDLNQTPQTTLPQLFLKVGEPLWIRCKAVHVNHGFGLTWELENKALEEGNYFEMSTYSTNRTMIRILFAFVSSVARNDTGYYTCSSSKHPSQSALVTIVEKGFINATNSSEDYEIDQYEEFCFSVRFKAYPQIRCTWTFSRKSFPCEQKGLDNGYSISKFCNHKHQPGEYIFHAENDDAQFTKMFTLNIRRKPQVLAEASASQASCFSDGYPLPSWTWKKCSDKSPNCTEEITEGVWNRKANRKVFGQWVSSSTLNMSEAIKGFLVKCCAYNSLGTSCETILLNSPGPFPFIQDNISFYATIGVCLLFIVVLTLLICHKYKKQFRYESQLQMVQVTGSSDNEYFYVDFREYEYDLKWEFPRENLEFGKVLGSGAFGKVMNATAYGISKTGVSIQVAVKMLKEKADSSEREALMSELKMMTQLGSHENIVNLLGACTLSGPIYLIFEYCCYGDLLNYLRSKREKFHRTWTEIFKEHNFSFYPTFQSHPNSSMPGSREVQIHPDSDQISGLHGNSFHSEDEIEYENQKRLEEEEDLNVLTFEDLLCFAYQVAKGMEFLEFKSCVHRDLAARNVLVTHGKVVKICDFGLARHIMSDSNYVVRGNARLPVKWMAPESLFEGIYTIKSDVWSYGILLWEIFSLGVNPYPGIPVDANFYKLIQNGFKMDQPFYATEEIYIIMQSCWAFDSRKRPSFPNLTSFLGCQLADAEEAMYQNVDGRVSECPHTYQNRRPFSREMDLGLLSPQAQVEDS

[3] = target: T2, Serine/threonine-protein kinase DCLK3 (Homo sapiens) (UniProt Q9C098); experiment: Competitive binding affinity to DCAMKL3 (unknown origin) at 10 uM in presence of ATP relative to control
T2 sequence (whole entry): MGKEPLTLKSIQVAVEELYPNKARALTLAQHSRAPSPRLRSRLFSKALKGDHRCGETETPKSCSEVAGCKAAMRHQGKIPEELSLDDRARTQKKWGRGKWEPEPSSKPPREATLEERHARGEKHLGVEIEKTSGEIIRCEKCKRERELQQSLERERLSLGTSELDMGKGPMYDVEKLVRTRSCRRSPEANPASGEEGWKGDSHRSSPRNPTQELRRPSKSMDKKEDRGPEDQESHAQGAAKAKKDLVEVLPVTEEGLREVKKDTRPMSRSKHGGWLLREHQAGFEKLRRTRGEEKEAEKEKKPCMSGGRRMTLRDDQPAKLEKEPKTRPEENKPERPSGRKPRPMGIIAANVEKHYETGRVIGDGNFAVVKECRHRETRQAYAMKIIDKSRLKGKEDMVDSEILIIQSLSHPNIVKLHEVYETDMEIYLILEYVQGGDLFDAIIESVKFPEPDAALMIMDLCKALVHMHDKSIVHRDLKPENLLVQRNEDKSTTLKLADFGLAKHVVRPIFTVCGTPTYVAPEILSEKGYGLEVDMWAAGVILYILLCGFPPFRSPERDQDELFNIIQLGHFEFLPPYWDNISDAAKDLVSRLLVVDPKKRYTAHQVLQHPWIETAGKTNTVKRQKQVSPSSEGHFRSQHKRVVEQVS

[4] = target: Citron Rho-interacting kinase (Homo sapiens, UniProt O14578); experiment: Competitive binding affinity to CIT (unknown origin) at 10 uM in presence of ATP relative to control
Sequence of Citron Rho-interacting kinase (O14578 whole entry): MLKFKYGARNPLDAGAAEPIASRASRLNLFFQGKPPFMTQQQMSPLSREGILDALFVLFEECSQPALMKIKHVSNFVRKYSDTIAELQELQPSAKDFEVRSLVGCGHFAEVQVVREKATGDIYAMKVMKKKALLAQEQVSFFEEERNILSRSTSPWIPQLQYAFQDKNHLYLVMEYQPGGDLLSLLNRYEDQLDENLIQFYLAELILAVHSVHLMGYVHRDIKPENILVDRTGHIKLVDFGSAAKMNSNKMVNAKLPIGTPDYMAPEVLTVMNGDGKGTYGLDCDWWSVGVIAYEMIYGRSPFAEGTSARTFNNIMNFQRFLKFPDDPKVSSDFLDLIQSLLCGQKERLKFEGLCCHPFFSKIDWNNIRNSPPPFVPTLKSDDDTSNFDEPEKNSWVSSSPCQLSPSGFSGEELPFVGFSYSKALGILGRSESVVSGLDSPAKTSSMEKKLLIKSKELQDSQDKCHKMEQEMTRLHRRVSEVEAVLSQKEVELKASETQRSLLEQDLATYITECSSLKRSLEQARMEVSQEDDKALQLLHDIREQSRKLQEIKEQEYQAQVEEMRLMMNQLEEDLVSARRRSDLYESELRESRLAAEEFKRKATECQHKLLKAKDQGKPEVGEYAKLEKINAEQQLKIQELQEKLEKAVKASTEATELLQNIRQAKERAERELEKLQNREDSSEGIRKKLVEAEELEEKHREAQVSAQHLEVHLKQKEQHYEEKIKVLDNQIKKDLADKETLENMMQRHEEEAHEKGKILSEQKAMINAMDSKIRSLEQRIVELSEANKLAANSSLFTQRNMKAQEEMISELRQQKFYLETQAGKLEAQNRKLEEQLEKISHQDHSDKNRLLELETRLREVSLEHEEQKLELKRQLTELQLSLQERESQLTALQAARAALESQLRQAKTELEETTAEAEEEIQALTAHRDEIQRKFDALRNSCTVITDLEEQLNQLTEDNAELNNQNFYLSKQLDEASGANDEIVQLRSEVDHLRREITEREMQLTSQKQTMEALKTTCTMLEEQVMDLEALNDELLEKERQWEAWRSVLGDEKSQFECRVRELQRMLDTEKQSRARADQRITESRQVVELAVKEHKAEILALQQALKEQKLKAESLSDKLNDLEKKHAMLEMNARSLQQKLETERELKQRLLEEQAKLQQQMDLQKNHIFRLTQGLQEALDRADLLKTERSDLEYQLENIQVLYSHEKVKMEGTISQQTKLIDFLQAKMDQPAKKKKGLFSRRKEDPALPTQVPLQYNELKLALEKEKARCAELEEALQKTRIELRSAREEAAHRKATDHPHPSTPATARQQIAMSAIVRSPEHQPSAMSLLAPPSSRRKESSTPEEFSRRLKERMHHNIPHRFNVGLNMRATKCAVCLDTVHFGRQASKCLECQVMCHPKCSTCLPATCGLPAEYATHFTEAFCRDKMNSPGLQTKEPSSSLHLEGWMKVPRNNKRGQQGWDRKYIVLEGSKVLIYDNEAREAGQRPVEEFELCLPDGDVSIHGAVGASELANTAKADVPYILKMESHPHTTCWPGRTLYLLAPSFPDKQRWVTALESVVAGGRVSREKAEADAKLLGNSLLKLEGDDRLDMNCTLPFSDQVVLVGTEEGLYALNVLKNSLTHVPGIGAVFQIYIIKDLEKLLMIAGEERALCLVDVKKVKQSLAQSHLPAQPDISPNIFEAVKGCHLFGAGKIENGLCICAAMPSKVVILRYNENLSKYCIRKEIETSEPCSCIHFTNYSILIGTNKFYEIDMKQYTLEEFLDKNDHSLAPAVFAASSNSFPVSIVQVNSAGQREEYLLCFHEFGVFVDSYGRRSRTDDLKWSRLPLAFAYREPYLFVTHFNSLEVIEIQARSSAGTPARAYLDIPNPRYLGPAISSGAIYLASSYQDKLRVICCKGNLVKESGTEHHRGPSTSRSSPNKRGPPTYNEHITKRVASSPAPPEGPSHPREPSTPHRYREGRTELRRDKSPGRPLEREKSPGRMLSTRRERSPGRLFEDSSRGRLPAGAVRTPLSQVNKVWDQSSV

[5] = target: T3, Protein kinase C epsilon type (Homo sapiens) (UniProt Q02156); experiment: Competitive binding affinity to PRKCE (unknown origin) at 10 uM in presence of ATP relative to control
T3 sequence (whole entry): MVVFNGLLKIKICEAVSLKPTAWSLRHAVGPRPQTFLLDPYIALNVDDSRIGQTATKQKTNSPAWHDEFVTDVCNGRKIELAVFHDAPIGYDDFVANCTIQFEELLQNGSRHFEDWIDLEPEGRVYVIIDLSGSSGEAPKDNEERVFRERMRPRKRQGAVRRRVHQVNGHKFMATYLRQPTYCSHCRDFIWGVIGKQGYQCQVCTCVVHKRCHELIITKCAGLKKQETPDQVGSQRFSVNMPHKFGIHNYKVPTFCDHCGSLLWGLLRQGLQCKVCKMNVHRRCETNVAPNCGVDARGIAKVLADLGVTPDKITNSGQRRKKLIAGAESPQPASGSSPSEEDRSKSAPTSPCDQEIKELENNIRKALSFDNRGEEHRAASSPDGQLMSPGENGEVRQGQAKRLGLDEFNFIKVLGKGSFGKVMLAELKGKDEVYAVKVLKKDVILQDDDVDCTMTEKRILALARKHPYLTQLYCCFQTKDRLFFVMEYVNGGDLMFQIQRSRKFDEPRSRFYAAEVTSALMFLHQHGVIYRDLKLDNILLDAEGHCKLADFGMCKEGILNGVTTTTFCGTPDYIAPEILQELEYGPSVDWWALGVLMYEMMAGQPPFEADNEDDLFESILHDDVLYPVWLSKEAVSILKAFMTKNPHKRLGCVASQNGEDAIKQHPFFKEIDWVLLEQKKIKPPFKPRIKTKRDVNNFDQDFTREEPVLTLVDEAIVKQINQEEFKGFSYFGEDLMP

Sequence of eIF-2-alpha kinase GCN2 (Homo sapiens), Q9P2K8 [S808G] (Q9P2K8 whole entry S808G, the tested form may be a part): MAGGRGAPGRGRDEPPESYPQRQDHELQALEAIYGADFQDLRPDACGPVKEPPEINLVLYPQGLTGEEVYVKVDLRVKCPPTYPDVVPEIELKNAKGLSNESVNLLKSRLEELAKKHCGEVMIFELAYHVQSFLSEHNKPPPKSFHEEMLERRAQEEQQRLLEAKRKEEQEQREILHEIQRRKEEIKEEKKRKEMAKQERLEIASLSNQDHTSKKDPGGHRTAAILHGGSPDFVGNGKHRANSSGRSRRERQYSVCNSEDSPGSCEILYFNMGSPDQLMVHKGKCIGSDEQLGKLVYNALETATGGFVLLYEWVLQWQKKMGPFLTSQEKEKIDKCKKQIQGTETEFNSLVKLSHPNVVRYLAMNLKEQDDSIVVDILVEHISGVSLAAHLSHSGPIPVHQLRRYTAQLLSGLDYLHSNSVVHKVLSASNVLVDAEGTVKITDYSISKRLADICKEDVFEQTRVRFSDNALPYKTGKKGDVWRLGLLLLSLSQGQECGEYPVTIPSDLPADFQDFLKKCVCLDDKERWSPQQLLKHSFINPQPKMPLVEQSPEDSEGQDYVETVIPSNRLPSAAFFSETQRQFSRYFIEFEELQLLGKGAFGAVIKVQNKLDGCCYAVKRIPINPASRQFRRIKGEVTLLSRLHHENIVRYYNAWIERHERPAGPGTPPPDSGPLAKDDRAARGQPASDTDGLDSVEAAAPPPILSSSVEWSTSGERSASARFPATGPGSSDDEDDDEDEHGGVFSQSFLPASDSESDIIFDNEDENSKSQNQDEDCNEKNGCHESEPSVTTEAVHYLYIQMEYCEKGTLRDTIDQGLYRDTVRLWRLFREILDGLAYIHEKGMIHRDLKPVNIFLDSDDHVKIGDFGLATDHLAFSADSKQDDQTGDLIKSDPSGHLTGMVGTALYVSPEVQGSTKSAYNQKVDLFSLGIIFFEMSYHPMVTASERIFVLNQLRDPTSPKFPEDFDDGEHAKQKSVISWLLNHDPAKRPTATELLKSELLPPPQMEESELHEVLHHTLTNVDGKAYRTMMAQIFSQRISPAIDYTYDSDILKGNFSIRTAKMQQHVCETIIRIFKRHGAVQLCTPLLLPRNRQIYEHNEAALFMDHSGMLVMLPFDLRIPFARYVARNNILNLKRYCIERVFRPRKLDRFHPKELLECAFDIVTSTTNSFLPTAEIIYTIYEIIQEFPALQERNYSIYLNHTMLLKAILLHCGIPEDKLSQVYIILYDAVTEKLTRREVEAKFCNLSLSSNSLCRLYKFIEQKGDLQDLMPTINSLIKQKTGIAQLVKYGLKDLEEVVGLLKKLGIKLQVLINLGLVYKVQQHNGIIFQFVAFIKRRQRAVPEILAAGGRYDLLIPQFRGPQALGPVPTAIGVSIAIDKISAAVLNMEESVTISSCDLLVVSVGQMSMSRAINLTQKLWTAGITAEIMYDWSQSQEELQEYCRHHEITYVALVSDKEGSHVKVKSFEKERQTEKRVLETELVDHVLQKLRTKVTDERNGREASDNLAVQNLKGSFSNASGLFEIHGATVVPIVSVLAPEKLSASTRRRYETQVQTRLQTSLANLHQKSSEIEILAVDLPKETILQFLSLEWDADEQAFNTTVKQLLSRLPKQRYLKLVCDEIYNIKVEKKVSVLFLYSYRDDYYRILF

Compound | inhibition [1] | inhibition [2] | inhibition [3] | inhibition [4] | inhibition [5]
O[C@H]1CC[C@H](Nc2nccc(-c3n[nH]c4ccccc34)n2)CC1 | 100% | 100% | – | – | –
O[C@H]1CC[C@H](Nc2nccc(-n3ccc4ccccc43)n2)CC1 | 83% | < 50% | 84% | 79% | < 50%
CS(=O)(=O)CCCOc1cccc2c1ccn2-c1ccnc(N[C@H]2CC[C@H](C(=O)N3CCC(O)CC3)CC2)n1 | > 85% | – | > 85% | > 85% | –

Second part, the molecule after the results:

inhibition [1] | inhibition [2] | inhibition [3] | inhibition [4] | inhibition [5] | Compound
99% | 99% | 92% | 98% | < 50% | O[C@H]1CC[C@H](Nc2nccc(-n3nnc4ccccc43)n2)CC1
100% | 100% | 73% | 75% | < 50% | O[C@H]1CC[C@H](Nc2nccc(-n3ncc4ccccc43)n2)CC1
